Data published in ChEMBL document CHEMBL4396895, “Identification and Optimization of Novel Cathepsin C Inhibitors Derived from EGFR Inhibitors” (J Med Chem, 2019).
pIC50: −log10 of the molar value. The source made the active and inactive calls. The calls are words filed in the database; no cut-off is given here.

Legend:
Mus musculus [1] = assay: In vivo inhibition of CatC in po dosed C57BL/6 mouse blood assessed as reduction in CatG activation administered twice daily for 6 days using N-succinyl-Ala-Ala-Pro-Phe-pNA as substrate measured up to 90 mins by fluorescence assay; format: functional, organism-based
Summary of the method: (§1)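 C57BL/6 mice (20−25 g; n = 10 per group) received oral doses twice daily at 6.7, 20 or 60 mg/kg for 6 days. The vehicle group got 0.5% Methocel and 0.1% Tween-80 in 100 mM citrate buffer, pH 3. Blood was drawn by eye puncture 14 h after the last dose. Bone marrow was flushed from femurs and tibias with ice-cold RPMI 1640. Cells were lysed in 50 mM Tris pH 7.4, 750 mM NaCl, 1% Triton X-100, sonicated on ice and stored at −80 °C. Lysates were diluted by protein content, with blood diluted 5-fold more than marrow. Kinetics were followed for up to 90 min. Results are % of the vehicle mean.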

[2] = Half life in C57BL/6 mouse at 10 mg/kg, ip by LC-MS/MS analysis; format: ADME, organism-based; settings: in vivo
Summary of the method: (§2)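 Male C57BL/6 mice (n = 3) were dosed with a single IV dose of 2 mg/kg or an IP or PO dose of 10 mg/kg. Vehicle: 0.5% Methocel and 0.1% Tween-80 in citrate buffer, pH 3. Blood was drawn by eye puncture at several time points and analysed by LC-MS/MS. Parameters came from noncompartmental analysis of individual animals and are reported as means.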

Cytochrome P450 3A4 = Cytochrome P450 3A4 (Homo sapiens, UniProt P08684); assay: Inhibition of CYP3A4 (unknown origin); format: ADME
Summary of the method: (§3)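 Tested against recombinant human cytochrome P450 isoforms 1A2, 2D6, 3A4, 2C9 and 2C19.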

[3] = Bioavailability in C57BL/6 mouse at 10 mg/kg, ip by LC-MS/MS analysis; format: ADME, organism-based; settings: in vivo; summary of the method: as §2
[4] = Drug uptake in C57BL/6 mouse lung at 10 mg/kg, po by LC-MS/MS analysis; format: ADME, organism-based; settings: in vivo
[5] = AUC infinity in C57BL/6 mouse at 2 mg/kg, iv by LC-MS/MS analysis; format: ADME, organism-based; set-up: dose 2 mg/kg, time infinity, route intravenous; settings: in vivo; summary of the method: as §2
Cathepsin B = Cathepsin B (Homo sapiens, UniProt P07858); assay: Inhibition of recombinant human C-terminal polyhistidine-tagged cathepsin B (Arg18 to Ile339 residues) expressed in HEK293 cells using Z-Leu-Arg-AMC as substrate preincubated for 30 mins followed by substrate addition and measured after 30 mins
Summary of the method: (§4)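 Recombinant human cathepsin was preincubated with compound for 30 min at RT, then reacted with substrate for 30 min. CatB and CatL were read with Z-Leu-Arg-AMC (Ex 380/Em 460 nm). CatS was read with MCA-Arg-Pro-Lys-Pro-Val-Glu-Nva-Trp-Arg-Lys(DNP)-NH2 (Ex 320/Em 405 nm). E-64 served as inhibitor control.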

[6] = Half life in C57BL/6 mouse at 10 mg/kg, po by LC-MS/MS analysis; format: ADME, organism-based; settings: in vivo; summary of the method: as §2
[7] = AUC infinity in C57BL/6 mouse at 10 mg/kg, po by LC-MS/MS analysis; format: ADME, organism-based; set-up: dose 10 mg/kg, time infinity, route oral; settings: in vivo; summary of the method: as §2
[8] = Cmax in C57BL/6 mouse at 10 mg/kg, ip by LC-MS/MS analysis; format: ADME, organism-based; set-up: dose 10 mg/kg, route intraperitoneal; settings: in vivo; summary of the method: as §2
Dipeptidyl peptidase 1 = Dipeptidyl peptidase 1 (Homo sapiens, UniProt P53634); assay: Inhibition of cathepsin C in human THP1 cells using H-Gly-Phe-AFC as substrate preincubated for 4 hrs followed by substrate addition and measured after 60 mins; format: cell-based
Summary of the method: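 THP1 or U937 cells, grown in RPMI 1640 with 10% FBS, were seeded at 1.0 × 10^6/mL. They were preincubated with threefold serial dilutions of compound for 4 h at 37 °C. H-Gly-Phe-AFC was then added from a 100 μM solution and fluorescence was read after 60 min at 37 °C. Values are means of at least two experiments.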

Mus musculus [9] = assay: Protection against C57BL/6 mouse model of caerulein-induced acute pancreatitis assessed as reduction in CatC activity at 20 mg/kg, po pretreated twice daily for 6 days followed by caerulein-challenge at 1 hr interval for 8 hrs and measured 1 hr post-last caerulein-challenge
Cytochrome P450 2C19 = Cytochrome P450 2C19 (Homo sapiens, UniProt P33261); assay: Inhibition of CYP2C19 (unknown origin); format: ADME; summary of the method: as §3
Mus musculus [10] = assay: In vivo inhibition of CatC in po dosed C57BL/6 mouse bone marrow assessed as reduction in CatG activation administered twice daily for 6 days using N-succinyl-Ala-Ala-Pro-Phe-pNA as substrate measured up to 90 mins by fluorescence assay; format: functional, organism-based; summary of the method: as §1
Cytochrome P450 2D6 = Cytochrome P450 2D6 (Homo sapiens, UniProt P10635); assay: Inhibition of CYP2D6 (unknown origin); format: ADME; summary of the method: as §3
Cathepsin S = Cathepsin S (Homo sapiens, UniProt P25774); assay: Inhibition of recombinant human C-terminal polyhistidine-tagged cathepsin S (Met1 to Ile331 residues) expressed in HEK293 cells using MCA-Arg-Pro-Lys-Pro-Val-Glu-NVAL-Trp-Arg-Lys(DNP)-NH2 as substrate preincubated for 30 mins followed by substrate addition and measured after 30 mins; summary of the method: as §4
Mus musculus [11] = assay: In vivo inhibition of CatC in po dosed C57BL/6 mouse bone marrow assessed as reduction in proteinase 3 activation administered twice daily for 6 days using aminobenzoyl-Val-Ala-Asp-Cys-Ala-Asp-Gln-ethylenediamine 2,4-dinitrophenyl as substrate measured up to 90 mins by fluorescence assay; format: functional, organism-based; summary of the method: as §1
[12] = Intrinsic clearance in rat liver microsomes assessed per mg protein measured after 60 mins in presence of NADPH by LC-MS/MS analysis; format: ADME, Microsome; settings: read-out: CLH
Mus musculus [13] = assay: In vivo inhibition of CatC in C57BL/6 mouse blood at 20 mg/kg, po single dose using Gly-Phe-AFC as substrate measured 8 hrs post dose for up to 90 mins by fluorescence assay relative to control; settings: C57BL/6, Blood
Mus musculus [14] = assay: In vivo inhibition of CatC in po dosed C57BL/6 mouse blood assessed as reduction in proteinase 3 activation administered twice daily for 6 days using aminobenzoyl-Val-Ala-Asp-Cys-Ala-Asp-Gln-ethylenediamine 2,4-dinitrophenyl as substrate measured up to 90 mins by fluorescence assay; format: functional, organism-based; summary of the method: as §1
Mus musculus [15] = assay: In vivo inhibition of CatC in po dosed C57BL/6 mouse bone marrow administered twice daily for 6 days using Gly-Phe-AFC as substrate measured up to 90 mins by fluorescence assay; format: functional, organism-based; summary of the method: as §1
[16] = AUC infinity in C57BL/6 mouse at 10 mg/kg, ip by LC-MS/MS analysis; format: ADME, organism-based; set-up: dose 10 mg/kg, route intraperitoneal, time infinity; settings: in vivo; summary of the method: as §2

Dipeptidyl peptidase 1, sequence (P53634 25-134 limits assumed): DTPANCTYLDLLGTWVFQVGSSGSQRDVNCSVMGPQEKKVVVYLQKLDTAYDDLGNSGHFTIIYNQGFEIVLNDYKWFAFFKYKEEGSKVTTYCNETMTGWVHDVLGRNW
Dipeptidyl peptidase 1, sequence (P53634 231-394 limits assumed): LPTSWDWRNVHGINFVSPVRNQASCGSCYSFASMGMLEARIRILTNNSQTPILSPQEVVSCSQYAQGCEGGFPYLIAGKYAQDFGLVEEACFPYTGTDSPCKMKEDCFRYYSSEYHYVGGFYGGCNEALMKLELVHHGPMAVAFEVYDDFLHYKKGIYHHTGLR
Dipeptidyl peptidase 1, sequence (P53634 395-463 limits assumed): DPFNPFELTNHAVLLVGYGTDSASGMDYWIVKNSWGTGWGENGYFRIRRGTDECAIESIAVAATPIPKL
Cytochrome P450 3A4, sequence (P08684 whole entry, canonical isoform): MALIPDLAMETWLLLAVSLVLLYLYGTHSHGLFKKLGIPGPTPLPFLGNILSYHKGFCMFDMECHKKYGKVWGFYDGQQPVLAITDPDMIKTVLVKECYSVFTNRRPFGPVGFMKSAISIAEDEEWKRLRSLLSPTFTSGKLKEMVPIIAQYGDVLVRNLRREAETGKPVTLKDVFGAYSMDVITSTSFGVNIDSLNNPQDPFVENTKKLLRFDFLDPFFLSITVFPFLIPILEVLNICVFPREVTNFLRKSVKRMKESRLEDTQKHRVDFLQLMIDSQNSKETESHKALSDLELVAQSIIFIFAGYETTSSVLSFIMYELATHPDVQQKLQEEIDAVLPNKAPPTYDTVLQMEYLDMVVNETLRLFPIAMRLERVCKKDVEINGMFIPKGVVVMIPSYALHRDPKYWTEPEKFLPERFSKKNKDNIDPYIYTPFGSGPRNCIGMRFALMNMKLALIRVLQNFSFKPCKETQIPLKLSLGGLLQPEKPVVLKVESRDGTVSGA
Cytochrome P450 2D6, sequence (P10635 whole entry): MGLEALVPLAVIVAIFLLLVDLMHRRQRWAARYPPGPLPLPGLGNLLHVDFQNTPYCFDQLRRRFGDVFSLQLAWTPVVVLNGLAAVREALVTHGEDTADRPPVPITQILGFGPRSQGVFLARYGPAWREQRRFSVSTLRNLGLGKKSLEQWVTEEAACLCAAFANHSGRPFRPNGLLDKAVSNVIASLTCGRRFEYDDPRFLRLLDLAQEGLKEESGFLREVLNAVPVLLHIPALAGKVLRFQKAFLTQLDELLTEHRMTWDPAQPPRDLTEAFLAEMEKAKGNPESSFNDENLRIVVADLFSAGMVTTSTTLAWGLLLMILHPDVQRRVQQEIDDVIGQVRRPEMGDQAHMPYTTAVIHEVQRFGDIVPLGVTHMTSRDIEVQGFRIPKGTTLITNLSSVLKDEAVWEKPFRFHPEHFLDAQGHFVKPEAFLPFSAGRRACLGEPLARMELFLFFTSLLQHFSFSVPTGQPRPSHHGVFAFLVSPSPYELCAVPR
Cytochrome P450 2C19, sequence (P33261 whole entry): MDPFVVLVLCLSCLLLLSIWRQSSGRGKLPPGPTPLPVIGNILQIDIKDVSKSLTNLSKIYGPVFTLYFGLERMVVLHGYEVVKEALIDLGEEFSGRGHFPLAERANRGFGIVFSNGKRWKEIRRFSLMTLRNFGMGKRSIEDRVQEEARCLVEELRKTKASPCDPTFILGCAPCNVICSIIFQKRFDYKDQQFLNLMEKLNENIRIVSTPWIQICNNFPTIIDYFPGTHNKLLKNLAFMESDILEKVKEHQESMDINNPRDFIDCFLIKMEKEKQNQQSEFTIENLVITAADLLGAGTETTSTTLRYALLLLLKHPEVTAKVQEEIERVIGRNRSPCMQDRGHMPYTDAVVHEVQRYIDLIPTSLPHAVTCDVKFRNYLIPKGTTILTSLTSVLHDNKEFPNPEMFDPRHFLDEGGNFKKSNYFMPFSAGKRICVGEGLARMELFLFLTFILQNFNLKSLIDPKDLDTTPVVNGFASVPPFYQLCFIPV
Cathepsin S, sequence (P25774 whole entry): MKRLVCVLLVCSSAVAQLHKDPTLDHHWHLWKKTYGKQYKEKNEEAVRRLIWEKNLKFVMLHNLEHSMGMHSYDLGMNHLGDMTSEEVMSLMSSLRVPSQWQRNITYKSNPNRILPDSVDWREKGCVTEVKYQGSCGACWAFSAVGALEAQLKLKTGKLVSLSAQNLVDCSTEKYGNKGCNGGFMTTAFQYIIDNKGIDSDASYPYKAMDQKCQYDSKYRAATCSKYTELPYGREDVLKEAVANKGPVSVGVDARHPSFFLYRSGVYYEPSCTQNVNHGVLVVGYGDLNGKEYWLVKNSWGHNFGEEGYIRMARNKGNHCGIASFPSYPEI

half-life [2]: 1.19 h | pIC50 (Cytochrome P450 3A4): < 5.00 | bioavailability [3]: 20.3% | Drug uptake [4]: Active | AUC(0-inf) [5]: 1220 ng·h/mL | pIC50 (Cathepsin B): 5.00 to 5.52 | half-life [6]: 3.06 h | AUC(0-inf) [7]: 1360 ng·h/mL | Cmax [8]: 766 ng/mL | pIC50 (Dipeptidyl peptidase 1): 8.72 | inhibition (Dipeptidyl peptidase 1): Dose-dependent effect | pIC50 (Cytochrome P450 2C19): < 5.00 | pIC50 (Cytochrome P450 2D6): < 5.00 | pIC50 (Cathepsin S): < 5.00 | microsomal CLint [12]: 6.3 µL/min/mg | AUC(0-inf) [16]: 1240 ng·h/mL
SMILES: C=CC(=O)Nc1cc(Oc2nc(Nc3ccc(N4CCN(C)CC4)cc3OC)ccc2N2CCCCC2)ccc1C
inhibition (Mus musculus [1]): Dose-dependent effect | Activity (Mus musculus [9]): Active | inhibition (Mus musculus [10]): Dose-dependent effect | inhibition (Mus musculus [11]): Dose-dependent effect | inhibition in vivo at 20 mg/kg (Mus musculus [13]): 80% | inhibition (Mus musculus [14]): Dose-dependent effect | inhibition (Mus musculus [15]): Dose-dependent effect
